Assay results reported in ChEMBL document CHEMBL1123566, “Synthesis and cardiac electrophysiological activity of 2- and 3-[(substituted phenyl)alkyl]quinuclidines. Structure-activity relationships” (1987).

Assays:
Canis familiaris [1] = assay: Conduction time was determined by intraduodenal administration of two dosages of 10 mg/kg of compound in anesthetized dogs. Value was reported for experiment 2; format: functional, Canis lupus familiaris
Summary of the method: (§1)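 Anesthetized dogs; compound given intraduodenally, generally as two doses, the second a cumulative (high) dose. LV functional refractory period and conduction time measured 15, 30 and 45 min after dosing; heart rate and blood pressure measured during nonpacing intervals. Values are % change from control, given per individual animal. Active if FRP or CT prolonged by ≥12%.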

Canis familiaris [2] = assay: Conduction time was determined by intraduodenal administration of two dosages of 10 mg/kg (high dose) of compound in anesthetized dogs. Value was reported for experiment 1; format: functional, Canis lupus familiaris; summary of the method: as §1
Canis familiaris [3] = assay: Conduction time was determined by intraduodenal administration of two dosages of 3 mg/kg (low dose) of compound in anesthetized dogs. Value was reported for experiment 1; format: functional, Canis lupus familiaris; summary of the method: as §1
Canis familiaris [4] = assay: Heart rate was determined by intraduodenal administration of two dosages of 3 mg/kg of (low dose) compound in anesthetized dogs. Value was reported for experiment 1; format: functional, Canis lupus familiaris; summary of the method: as §1
Canis familiaris [5] = assay: Heart rate was determined by intraduodenal administration of two dosages of 10 mg/kg of (high dose) compound in anesthetized dogs. Value was reported for experiment 1; format: functional, Canis lupus familiaris; summary of the method: as §1
Canis familiaris [6] = assay: Heart rate was determined by intraduodenal administration of two dosages of 10 mg/kg of compound in anesthetized dogs. Value was reported for experiment 2; format: functional, Canis lupus familiaris; summary of the method: as §1
Canis familiaris [7] = assay: Left ventricular refractory period was determined by intraduodenal administration of two dosages of 10 mg/kg of (high dose) compound in anesthetized dogs. Value was reported for experiment 1; format: functional, Canis lupus familiaris, Cardiac ventricle
Summary of the method: (§2)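 Anesthetized dogs received two intraduodenal doses, the second cumulative (low dose/high dose). Left ventricular FRP and CT were measured 15, 30 and 45 min after dosing. Heart rate and mean blood pressure were taken during nonpacing intervals. Values are percent change from control. The vehicle was 5% dextrose in water/tragacanth. Activity was defined as ≥12% prolongation of FRP or CT.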

Canis familiaris [8] = assay: Left ventricular refractory period was determined by intraduodenal administration of two dosages of 10 mg/kg of compound in anesthetized dogs. Value was reported for experiment 2; format: functional, Canis lupus familiaris, Cardiac ventricle
Canis familiaris [9] = assay: Left ventricular refractory period was determined by intraduodenal administration of two dosages of 3 mg/kg of (low dose) compound in anesthetized dogs. Value was reported for experiment 1; format: functional, Canis lupus familiaris, Cardiac ventricle; summary of the method: as §2
Canis familiaris [10] = assay: Mean arterial blood pressure was determined by intraduodenal administration of two dosages of 10 mg/kg of (high dose) compound in anesthetized dogs. Value was reported for experiment 1; format: functional, Canis lupus familiaris; summary of the method: as §2
Canis familiaris [11] = assay: Mean arterial blood pressure was determined by intraduodenal administration of two dosages of 10 mg/kg of compound in anesthetized dogs. Value was reported for experiment 2; format: functional, Canis lupus familiaris; summary of the method: as §2
Canis familiaris [12] = assay: Mean arterial blood pressure was determined by intraduodenal administration of two dosages of 3 mg/kg of (low dose) compound in anesthetized dogs. Value was reported for experiment 1; format: functional, Canis lupus familiaris; summary of the method: as §2
Canis familiaris [13] = organism: Canis familiaris; assay: In vitro electrophysiological evaluation in canine cardiac ventricular muscle reported as % change for the functional refractory period (FRP) concentration range of 0.1-30 uM; set-up: species or system Canis lupus familiaris, Muscle tissue
Summary of the method: (§3)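 Canine right ventricle and papillary muscle strips in oxygenated Tyrode's solution, fitted with stimulating and recording electrodes. The extra-stimulus conduction-interval method was adapted for in vitro use. FRP and CT were read from a conduction-interval curve before and after various compound concentrations, and expressed as percent change from control. Compounds were taken from 10 mM deionized-water stock into Tyrode's. Each strip was used once as its own control.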

Canis familiaris [14] = organism: Canis familiaris; assay: In vitro electrophysiological evaluation in canine cardiac ventricular muscle reported as maximum % change for conduction time(CT) at 0.1-30 uM concentration range; Minimal (<IO%increase or a decrease in CT); format: functional, Canis lupus familiaris, Muscle tissue; summary of the method: as §3
Canis familiaris [15] = organism: Canis familiaris; assay: In vitro electrophysiological evaluation in canine cardiac ventricular muscle reported as % change for conduction time(CT) at 0.1-30 uM concentration range; Minimal (<IO%increase or a decrease in CT); format: functional, Canis lupus familiaris, Muscle tissue
Canis familiaris [16] = organism: Canis familiaris; assay: In vitro electrophysiological evaluation in canine cardiac Purkinje fibres reported as percent change Vmax concentration range of 0.1-10 uM; Minimal (<IO%increase or a decrease in CT); format: functional; conditions: Canis lupus familiaris; Purkinje fiber
Summary of the method: (§4)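 Canine cardiac Purkinje fibres, intracellular microelectrode recording, paced at a basic cycle length of 1 s. APD95 and Vmax read simultaneously. Compound: 10 mM stock in deionized water, diluted into Tyrode's solution, tested over the stated concentration range. Each fibre used once as its own control. Result is % change from control, given at 10 µM or as the maximum with its concentration. M = <10% decrease or an increase in Vmax.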

Canis familiaris [17] = organism: Canis familiaris; assay: In vitro electrophysiological evaluation in canine cardiac Purkinje fibres reported as percent change Vmax concentration range of 0.1-30 uM; Minimal (<IO%increase or a decrease in CT); format: functional; conditions: Canis lupus familiaris; Purkinje fiber; summary of the method: as §4
Canis familiaris [18] = organism: Canis familiaris; assay: In vitro electrophysiological evaluation in canine cardiac ventricular muscle reported as maximum % change for functional refractory period (FRP) at 0.1-30 uM concentration range; set-up: species or system Canis lupus familiaris, Muscle tissue; summary of the method: as §3
Canis familiaris [19] = organism: Canis familiaris; assay: In vitro electrophysiological evaluation in canine cardiac Purkinje fibres reported as maximum percent change Vmax concentration range of 0.1-10 uM; Minimal (<IO%increase or a decrease in CT); format: functional; conditions: Canis lupus familiaris; Purkinje fiber; summary of the method: as §4
Canis familiaris [20] = organism: Canis familiaris; assay: In vitro electrophysiological evaluation in canine cardiac Purkinje fibres reported as maximum percent change Vmax concentration range of 0.1-30 uM; Minimal (<IO%increase or a decrease in CT); format: functional; conditions: Canis lupus familiaris; Purkinje fiber; summary of the method: as §4
Canis familiaris [21] = organism: Canis familiaris; assay: In vitro electrophysiological activity in canine cardiac Purkinje fibres given as maximum % change for action potential duration at 0.1-10 uM concentration; format: functional, Canis lupus familiaris, Purkinje fiber
Summary of the method: (§5)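 Canine cardiac Purkinje fibres, intracellular recording at 1 s basic cycle length, over cumulative concentration ranges. Compound 10 mM stock in deionized water diluted into Tyrode's. Each fibre used once as its own control. Value is the maximum % change from control in APD at 95% repolarization, with the concentration where it occurred; both values given if a biphasic response (>20% reversal) occurred.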

Canis familiaris [22] = organism: Canis familiaris; assay: In vitro electrophysiological evaluation in canine cardiac Purkinje fibres reported as % change for action potential duration at 0.1-10 uM concentration range; format: functional, Canis lupus familiaris, Purkinje fiber; summary of the method: as §4
Canis familiaris [23] = organism: Canis familiaris; assay: In vitro electrophysiological evaluation in canine cardiac Purkinje fibres reported as % change for action potential duration at 0.1-30 uM concentration range; format: functional, Canis lupus familiaris, Purkinje fiber; summary of the method: as §4
Canis familiaris [24] = organism: Canis familiaris; assay: In vitro electrophysiological activity in canine cardiac Purkinje fibres given as maximum % change for action potential duration at 0.1-30 uM concentration; format: functional, Canis lupus familiaris, Purkinje fiber; summary of the method: as §5
Canis familiaris [25] = assay: Effective dose administered intravenously to elicit Antiarrhythmic efficacy in anesthetized dogs was reported. Value in parenthesis indicates no. of animals effective at that dose.; format: functional, Canis lupus familiaris, Heart
Summary of the method: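 Dogs are anesthetized and the chest reopened. Stimulating and recording electrodes go on the myocardium. Reproducible PES-induced sustained VT or VF is confirmed first; SVT is ended by burst pacing and VF by DC countershock. Compound is given iv in 0.9% saline and inducibility retested. A dose counts as effective when SVT/VF cannot be reinduced in two of three animals.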

CCCCCCC[N+]12CCC(CC1)/C(=C/Cc1ccc(Cl)cc1)C2.[Br-]
CT (Canis familiaris [1]): 5%
CT (Canis familiaris [2]): -5%
CT (Canis familiaris [3]): 0%
HR (Canis familiaris [4]): 5%
HR (Canis familiaris [5]): -9%
HR (Canis familiaris [6]): -13%
LV FRP (Canis familiaris [7]): 15%
LV FRP (Canis familiaris [8]): 16%
LV FRP (Canis familiaris [9]): 2%
Mean blood pressure (Canis familiaris [10]): 15%
Mean blood pressure (Canis familiaris [11]): 42%
Mean blood pressure (Canis familiaris [12]): 5%
FRP (Canis familiaris [13]): 21%
CT (Canis familiaris [14]): <10%
CT (Canis familiaris [15]): <10%
Vmax (Canis familiaris [16]): < 10%
Vmax (Canis familiaris [17]): < 10%
FRP (Canis familiaris [18]): 30%
Vmax (Canis familiaris [19]): < 10%
Vmax (Canis familiaris [20]): < 10%
APD95 (Canis familiaris [21]): 50%
APD95 (Canis familiaris [22]): 40%
APD95 (Canis familiaris [23]): 64%
APD95 (Canis familiaris [24]): 64%
Effective dose (Canis familiaris [25]): 0.3 mg/kg
